What all share (assay type): functional
For one test, the system named is Haemophilus influenzae. Briefly: In vitro antimicrobial activity against Haemophilus influenzae.
Another test concerns Staphylococcus aureus. The test is described as follows: In vitro antimicrobial activity against Staphylococcus aureus X1.
In test [1] the test system is Streptococcus pyogenes. The test is described as follows: Anti microbial activity against Streptococcus pyogenes.
Test [2] concerns Streptococcus pyogenes. Briefly: In vivo effective dose against experimental infections in rodent caused by Streptococcus pyogenes C203 when administered sc.
Test [3] has as its system Streptococcus pyogenes. Briefly: Activity against Streptococcus pyogenes C203 when administered orally. The conditions noted are these: po. The method, boiled down: (§1)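 Mouse protection test: infected mice were dosed twice, at 1 and 5 h postinfection, either subcutaneously or orally. […] The result is expressed as ED50 in mg/kg × 2.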
In test [4] the test system is Streptococcus pyogenes. The test is described as follows: Activity against Streptococcus pyogenes C203 when administered sc. The method, boiled down:
as §1

A further test has as its system Streptococcus pneumoniae. Briefly: In vitro antimicrobial activity against Streptococcus pneumoniae.
The subject of test [5] is Staphylococcus epidermidis. The test is described as follows: In vitro antimicrobial activity against Staphylococcus epidermidis EPI1.
The subject of test [6] is Streptococcus pyogenes. The test is described as follows: In vitro antimicrobial activity against Streptococcus pyogenes C203.
Test [7] deals with Streptococcus pyogenes. Briefly: In vivo effective dose against experimental infections in rodent caused by Streptococcus pyogenes C203 when administered orally. The conditions noted are these: po.

≈ marks a conversion by molar mass, not a printed value.

With `CC[C@H]1OC(=O)C[C@@H](O)[C@H](C)[C@@H](O[C@@H]2O[C@H](C)[C@@H](O[C@H]3C[C@@](C)(O)[C@@H](O)[C@H](C)O3)[C@H](N(C)C)[C@H]2O)[C@@H](C)C[C@@H](C)C(=O)/C=C/C(C)=C/[C@@H]1CO[C@@H]1O[C@H](C)[C@@H](O)[C@@H](OC)[C@H]1OC` [DEFORMYLTYLOSIN], the MIC against Haemophilus influenzae turned out to be 128 µg/mL (≈ 144 µM); in the test with Staphylococcus aureus, 0.5 µg/mL (≈ 0.563 µM); against Streptococcus pyogenes [1], 1 µg/mL (≈ 1.13 µM); against Streptococcus pneumoniae it was 32 µg/mL (≈ 36 µM); in test [5] it was 1 µg/mL (≈ 1.13 µM); with Streptococcus pyogenes [6] it was 1 µg/mL (≈ 1.13 µM). The ED50 with Streptococcus pyogenes [2] came to 2 mg/kg; in the test on Streptococcus pyogenes [3], 12 mg/kg; in the test on Streptococcus pyogenes [4], 2 mg/kg; in the test with Streptococcus pyogenes [7] it was 12 mg/kg.

These data come from ChEMBL document CHEMBL1124186, “Synthesis and evaluation of tylosin-related macrolides modified at the aldehyde function: a new series of orally effective antibiotics” (1988).
